Experimental data as given in PubChem BioAssay AID504353 (Broad Institute, 2011).
The source made the active and inactive calls.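 The calls were made as follows: active = fitted curve climbs past 10% caspase activation, relative to the positive control, at or below the top valid tested dose; inactive = the rest, including activity in the opposite direction.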

What was measured:
[1] = caspase activation in wild-type mouse fibroblasts, dose response, counter-screen for A1 inhibitor project, cell-based, wild-type MEF, luminescence, dry powder, set 4 (AID 504353); conditions: wild-type MEF caspase-3/7 activation, CaspaseGlo luminescence, 3 h; at 35 µM (top of the series)
Procedure, shortened: (§1)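 Material – unprimed wild-type mouse embryonic fibroblasts lacking A1/BIM co-expression · Amount – 2500 cells per well · Timing – 3 h compound exposure at 37 °C, 5% CO2 · Detection – CaspaseGlo luminescence, 1 h reagent step · Dosing – compound delivered to cells by pin transfer · Measure – caspase activation level from luminescent signal · Medium – RPMI-1640, 10% FBS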

[2] = test system: wild-type MEF caspase-3/7 activation, CaspaseGlo luminescence, 3 h; test: as above
Procedure, shortened: as §1

SMILES | caspase activation [1] | AC10 [2] [µM]
CCn1c(=O)c([N+](=O)[O-])c(Sc2ccc(C)cc2)c2ccccc21 | 0.55% (inactive) | –
Cn1c(=O)c([N+](=O)[O-])c(Cl)c2ccccc21 | – | 2.9
COc1ccc(CCNc2nc(N3CCOCC3)nc(N3CCOCC3)n2)cc1OC | 0.427% (inactive) | –
Cn1c(=O)c([N+](=O)[O-])c(-n2cnc3ccccc32)c2ccccc21 | – | 26.1
Cc1ccc(Sc2c([N+](=O)[O-])c(=O)n(Cc3ccccc3)c3ccccc23)cc1 | – | 21.7
O=c1[nH]c2ccccc2c(Cl)c1[N+](=O)[O-] | -2.56% (inactive) | –
O=C(COc1ccc(Cl)cc1Cl)NNc1nc(N2CCOCC2)nc(N2CCOCC2)n1 | 2.07% (inactive) | –
O=c1c([N+](=O)[O-])c(Cl)c2ccccc2n1Cc1ccccc1 | – | 3.93
COCCn1c(=O)c([N+](=O)[O-])c(Sc2ccc(C)cc2)c2ccccc21 | – | 22
Cc1ccc(Sc2c(Sc3ccc(C)cc3)c3ccccc3n(C)c2=O)cc1 | -0.533% (inactive) | –
C/C(=N\Nc1nc(N2CCCCC2)nc(N2CCCCC2)n1)c1ccc(F)cc1 | 0.729% (inactive) | –
COCCn1c(=O)c(Sc2ccc(C)cc2)c(Sc2ccc(C)cc2)c2ccccc21 | 0.618% (inactive) | –
